In ChEMBL document CHEMBL3232893, “Design of antiviral stapled peptides containing a biphenyl cross-linker” (Bioorg Med Chem Lett, 2014) one finds CC50, IC50 and Drug uptake data, which are given here for seven molecules.

Series [1] can be described thus: Cytotoxicity against human TZM-bl cells after 3 days by XTT assay. Format: cell-based. On the technique in general: Tetrazolium dyes change colour on reduction, which living cells bring about.
Series [2] deals with Human immunodeficiency virus 1. The experiment in a line: Antiviral activity against HIV-1 3B infected in human MT-2 cells assessed as reduction in p24 antigen level incubated for overnight measured on fourth day post infection by multi-cycle infection assay based sandwich ELISA. Format: functional, organism-based. As to conditions: Human immunodeficiency virus 1, 3B, MT2; call rule not given here. In short, it runs like this: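 Multi-cycle infection in MT-2 cells; read-out is reduction of p24 levels. IC50 derived from dose-response.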
(In general: In an ELISA, binding on a coated surface is turned into a signal by an enzyme label.)

Series [3] in a line: Cytotoxicity against human MT2 cells after 4 days by XTT assay. The format is cell-based.
The subject of series [4] is Human immunodeficiency virus 1. The experiment in a line: Antiviral activity against HIV-1 NL4-3-HXB2 pseudovirus co-transfected with luciferase gene infected in human TZM-bl cells assessed as reduction of luciferase production after 3 days by single-cycle neutralization assay. Format: functional, organism-based. To be noted: Human immunodeficiency virus 1, NL4-3-HXB2, TZM-bl, 72 h. The gist of the method: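 Single-cycle neutralization in TZM-bl cells; read-out is reduction of luciferase production. IC50 derived from dose-response.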

Series [5] in a line: Drug uptake in human HEK293T cells assessed as increase in fluorescence at 5 uM after 2 hrs by confocal microscopy. Format: ADME, cell-based. As to conditions: hek-293t. The gist of the method:
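HEK293T cells were incubated with 5 μM FITC-labeled peptide at 37°C for 2 h. Intracellular fluorescence was imaged by confocal microscopy, with DIC images alongside.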

Structures are written as SMILES. Bridge positions count the residues as written; N and C are the ends. Square brackets hold non-standard residues; d marks the D form. Peptide text beside a SMILES is read from it. R8 = C=CCCCCCC[C@@](C)(N)C(=O)O; S5 = C=CCCC[C@](C)(N)C(=O)O

By CC50 is commonly meant the concentration that lowers cell viability or growth by half. A lower CC50 goes with harm at low concentration. A word on the IC50: it is the midpoint of a concentration-inhibition curve. As for `CC[C@H](C)[C@H](NC(C)=O)C(=O)N[C@@H](CO)C(=O)N[C@@H](Cc1ccccc1)C(=O)N[C@@H]1CSCc2ccc(cc2)-c2ccc(cc2)CSC[C@@H](C(=O)N[C@@H](CCC(=O)O)C(=O)N[C@@H](CO)C(=O)NCC(=O)N[C@@H](CO)C(N)=O)NC(=O)[C@H](Cc2ccc(O)cc2)NC(=O)[C@H](Cc2ccc(O)cc2)NC(=O)[C@H](CC(=O)O)NC(=O)[C@H](CC(C)C)NC(=O)[C@H](CC(C)C)NC(=O)[C@H](CCC(N)=O)NC1=O`, in series [1], the CC50 at 72 h is over 103 µM. In addition, the values for the IC50 in series [2] and in series [4] were 5.5 µM and 3.1 µM, respectively. The molecule further returned a CC50 at 96 h in series [3] of over 103 µM.

As to `CC[C@H](C)[C@H](NC(C)=O)C(=O)N[C@@H](CO)C(=O)N[C@@H](Cc1ccccc1)C(=O)N[C@@H]1CSCc2ccc(cc2)-c2ccc(cc2)CSC[C@@H](C(=O)N[C@@H](CCC(=O)O)C(=O)N[C@@H](CO)C(=O)NCC(=O)N[C@@H](CO)C(N)=O)NC(=O)[C@H](Cc2ccc(O)cc2)NC(=O)[C@H](Cc2ccc(O)cc2)NC(=O)[C@H](CC(N)=O)NC(=O)[C@H](CC(C)C)NC(=O)[C@H](CC(C)C)NC(=O)[C@H](CCC(=O)O)NC1=O`, in series [1], the CC50 at 72 h is over 102 µM. In addition, the results for the 50% inhibitory concentration (IC50) in series [2] and in series [4] were 8.8 µM and 1.8 µM, respectively. Moreover, the CC50 at 96 h in series [3] was over 102 µM.

Turning to `CC[C@H](C)[C@H](NC(C)=O)C(=O)N[C@@H](CO)C(=O)N[C@@H](Cc1ccccc1)C(=O)N[C@@H]1CSCc2ccc(cc2)-c2ccc(cc2)CSC[C@@H](C(=O)N[C@@H](CCC(=O)O)C(=O)N[C@@H](CO)C(=O)NCC(=O)N[C@@H](CO)C(N)=O)NC(=O)[C@H](Cc2ccc(O)cc2)NC(=O)[C@H](Cc2ccc(O)cc2)NC(=O)[C@H](CC(N)=O)NC(=O)[C@H](CC(C)C)NC(=O)[C@H](CC(C)C)NC(=O)[C@H](CCC(N)=O)NC1=O`, in series [1], the CC50 at 72 h was over 102 µM. Besides, the figures for the IC50 in series [2] and in series [4] were 5.7 µM and 1.6 µM, respectively. This molecule showed a CC50 at 96 h in series [3] of 51 µM.

With `CC[C@H](C)[C@H](NC(C)=O)C(=O)N[C@@H](CO)C(=O)N[C@@H](Cc1ccccc1)C(=O)N[C@@H]1CSCc2ccc(cc2)-c2ccc(cc2)CSC[C@@H](C(=O)N[C@@H](CCC(=O)O)C(=O)N[C@@H](CO)C(=O)NCC(=O)N[C@@H](CO)C(N)=O)NC(=O)[C@H](Cc2ccc(O)cc2)NC(=O)[C@H](Cc2ccc(O)cc2)NC(=O)[C@H](CC(=O)O)NC(=O)[C@H](C)NC(=O)[C@H](CC(C)C)NC(=O)[C@H](CCC(=O)O)NC1=O`, the CC50 at 72 h in series [1] is over 52 µM. Moreover, the values for the 50% inhibitory concentration (IC50) in series [2] and in series [4] were 4.1 µM and 1.4 µM, respectively. The molecule also displayed a half-maximal cytotoxic concentration (CC50) at 96 h in series [3] of 26 µM.

In turn, `CC[C@H](C)[C@H](NC(C)=O)C(=O)N[C@@H](CO)C(=O)N[C@@H](Cc1ccccc1)C(=O)N[C@@H]1CSCc2ccc(cc2)-c2ccc(cc2)CSC[C@@H](C(=O)N[C@@H](CCC(=O)O)C(=O)N[C@@H](CO)C(=O)NCC(=O)N[C@@H](CO)C(N)=O)NC(=O)[C@H](C)NC(=O)[C@H](Cc2ccc(O)cc2)NC(=O)[C@H](CC(=O)O)NC(=O)[C@H](CC(C)C)NC(=O)[C@H](CC(C)C)NC(=O)[C@H](CCC(=O)O)NC1=O` displayed a CC50 at 72 h in series [1] of over 107 µM. Moreover, the IC50 in series [2] was found to be 14 µM; in series [4], 17.3 µM. In addition, the CC50 at 96 h in series [3] was over 107 µM.

With `CC[C@H](C)[C@H](NC(=S)Nc1ccc(-c2c3ccc(=O)cc-3oc3cc(O)ccc23)c(C(=O)O)c1)C(=O)N[C@@H](CO)C(=O)N[C@@H](Cc1ccccc1)C(=O)N[C@@H]1CSCc2ccc(cc2)-c2ccc(cc2)CSC[C@@H](C(=O)N[C@@H](CCC(=O)O)C(=O)N[C@@H](CO)C(=O)NCC(=O)N[C@@H](CO)C(=O)O)NC(=O)[C@H](Cc2ccc(O)cc2)NC(=O)[C@H](Cc2ccc(O)cc2)NC(=O)[C@H](CC(=O)O)NC(=O)[C@H](CC(C)C)NC(=O)[C@H](CC(C)C)NC(=O)[C@H](CCC(=O)O)NC1=O`, in series [5], the Drug uptake entry is listed as “Active”.

Consider `CC[C@H](C)[C@H](N)C(=O)N[C@@H](CO)C(=O)N[C@@H](Cc1ccccc1)C(=O)N[C@]1(C)CCCCCC/C=C\CCC[C@@](C)(C(=O)N[C@@H](CCC(=O)O)C(=O)N[C@@H](CO)C(=O)NCC(=O)N[C@@H](CO)C(=O)O)NC(=O)[C@H](Cc2ccc(O)cc2)NC(=O)[C@H](Cc2ccc(O)cc2)NC(=O)[C@H](CC(=O)O)NC(=O)[C@H](CC(C)C)NC(=O)[C@H](CC(C)C)NC(=O)[C@H](CCC(=O)O)NC1=O` (H-ISF[R8]ELLDYY[S5]ESGS-OH; staple (Z) 4-11), for which the 50% cytotoxic concentration (CC50) at 72 h in series [1] was over 189 µM. The IC50 was found to be 1.5 µM in series [2] and 2 µM in series [4]. In addition, the 50% cytotoxic concentration (CC50) at 96 h in series [3] is over 189 µM.
